The target of data set [1] is T1, PDI (Homo sapiens, UniProt P07237). Kind of data set: PDI-catalyzed insulin reduction. The data set is classed as biochemical.
For data set [2], the system named is NU04 cells. Kind of data set: MTT growth inhibition assay, NU04. The following applies: Homo sapiens, 72 h, read-out: IC50, cytotoxicity NU04. For orientation: Tetrazolium assays rely on reduction of a dye to a coloured formazan, in cell work by metabolically active cells.
The test system of data set [3] is A172 cells. Kind of data set: MTT growth inhibition assay, A172. The following applies: Homo sapiens, A 172, 72 h, read-out: IC50, cytotoxicity A172.
The test system of data set [4] is U87MG cells. Kind of data set: MTT growth inhibition assay, U87MG. To be noted: for IC50: read-out: IC50, cytotoxicity U87MG; for Effect on cell growth: in words.
In data set [5] the test system is U118MG cells. Kind of data set: MTT growth inhibition assay, U118MG. The following applies: Homo sapiens, U-118-MG, 72 h, read-out: IC50, cytotoxicity U118MG.
Data set [6] deals with PDI. The following applies: reversible PDI modulator; cited from earlier work.
Data set [7] has as its target T1, PDI. Description: Cellular thermal shift assay. It is filed as cell-based. The following applies: U87MG cells, 2 hours. The method, boiled down:
(§1)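 U87MG cells (2 × 10^6 per 100 mm dish) were attached overnight, then treated with test compound (0.5, 1.0 or 2.0 μM) or DMSO for 2 h at 37 °C, 5% CO2. Cells were trypsinized, washed in DPBS and aliquoted. Aliquots were heated at set temperatures for 3 min, held 3 min at room temperature and freeze-thawed twice. Cleared supernatants were run on 10% SDS-PAGE and Western blotted.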

In data set [8] the target is T2, GRP78 (Homo sapiens, UniProt P11021). Description: Cellular thermal shift assay. It is filed as cell-based. To be noted: U87MG cells, 2 hours. Put shortly: as §1
T2 sequence (P11021 19-654): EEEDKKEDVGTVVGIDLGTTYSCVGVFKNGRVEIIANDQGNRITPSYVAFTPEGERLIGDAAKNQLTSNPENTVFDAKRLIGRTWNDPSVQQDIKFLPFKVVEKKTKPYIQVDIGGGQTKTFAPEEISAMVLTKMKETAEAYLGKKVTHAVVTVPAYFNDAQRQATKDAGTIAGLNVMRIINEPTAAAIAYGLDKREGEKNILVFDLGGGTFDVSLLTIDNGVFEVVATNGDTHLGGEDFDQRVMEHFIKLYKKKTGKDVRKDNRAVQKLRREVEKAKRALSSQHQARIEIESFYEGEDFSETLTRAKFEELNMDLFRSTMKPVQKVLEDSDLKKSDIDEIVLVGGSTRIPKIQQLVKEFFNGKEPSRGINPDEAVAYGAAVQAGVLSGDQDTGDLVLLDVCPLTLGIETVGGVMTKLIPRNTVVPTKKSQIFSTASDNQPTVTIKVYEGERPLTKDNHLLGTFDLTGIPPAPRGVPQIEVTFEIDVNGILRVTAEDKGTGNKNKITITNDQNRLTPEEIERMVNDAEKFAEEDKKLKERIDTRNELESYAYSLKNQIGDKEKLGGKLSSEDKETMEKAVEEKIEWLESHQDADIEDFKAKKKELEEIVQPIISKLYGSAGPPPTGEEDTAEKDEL
The target of data set [9] is T3, glutathione-transferase Omega 1 (GSTO1) (Homo sapiens, UniProt P78417).
T3 sequence (P78417 1-241): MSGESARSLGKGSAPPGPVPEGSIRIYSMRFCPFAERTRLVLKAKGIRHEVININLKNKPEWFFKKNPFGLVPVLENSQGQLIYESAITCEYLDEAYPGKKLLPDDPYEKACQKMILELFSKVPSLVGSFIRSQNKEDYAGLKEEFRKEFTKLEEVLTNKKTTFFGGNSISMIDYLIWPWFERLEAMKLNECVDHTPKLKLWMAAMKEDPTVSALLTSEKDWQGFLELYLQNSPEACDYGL
Kind of data set: Cellular thermal shift assay. The data set is classed as cell-based. The following applies: U87MG cells, 2 hours. Put shortly: as §1

For data set [10], the target named is T1, PDI. Description: DARTS assay in U87MG cell lysates, PDI. The data set is classed as binding. The following applies: 100 μM compound, U87MG lysate. The method, boiled down: (§2)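 U87MG cells at 80–85% confluence were lysed on ice for 10 min (150 mM NaCl, 1% NP-40, 0.5% deoxycholate, 50 mM Tris pH 8.0) and cleared at 18,000 × g. Lysate (5 mg/ml) was incubated with 100 μM test compound or DMSO for 30 min at RT. Pronase (0, 0.005, 0.01, 0.02 μg/μL) was added for 30 min at RT and stopped with protease inhibitors on ice. 20 μg protein was Western blotted; three independent experiments.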

Data set [11] has as its target T2, GRP78. Kind of data set: DARTS assay in U87MG cell lysates, GRP78. The data set is classed as binding. To be noted: 100 μM compound, U87MG lysate. The method, boiled down: as §2
The next data set deals with T4, GSTO1 (Homo sapiens, UniProt P78417).
T4 sequence (P78417 1-241): T3 sequence (P78417 1-241)
Kind of data set: DARTS assay in U87MG cell lysates, GSTO1. It is filed as binding. To be noted: 100 μM compound, U87MG lysate. Put shortly:
as §2

The test system of data set [12] is U87MG cells. Kind of data set: Bru-seq nascent RNA sequencing. The data set is classed as cell-based, human. To be noted: 1 μM, 4 hours. Put shortly: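 U87MG cells plated on day 1, given fresh medium on day 5, then exposed to test compound (1 μM) or DMSO for 4 h. Bromouridine (2 mM final) labelled nascent RNA during the last 30 min. Total RNA was isolated in TRIzol, and BrU-RNA was isolated, sequenced and mapped. Genes >300 bp with mean RPKM >0.5 (7,770 genes) were ranked by fold change vs DMSO.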

Data set [13] concerns U87MG cells. Kind of data set: Western blot of protein expression. It is filed as cell-based, human. The following applies: 24-hour treatment. Put shortly: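 U87MG cells were treated with test compound (1 or 2 μM) or vehicle for 24 h. 50 μg protein on 10% gels (12% for LC3B, DDIT3), transferred to PVDF. GAPDH loading control; triplicate experiments.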
A general note: Immunoblotting shows a protein as a band on a membrane.

Data set [14] has as its system U87MG cells. Description: ROS detection assay. The data set is classed as cell-based, human. The following applies: 5 μM, 24 hours; comparable to 100 μM hydrogen peroxide. Put shortly:
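Trypsinized U87MG cells were loaded in suspension with 20 μM H2DCFDA for 30 min at 37 °C, washed, plated at 20,000 cells/well, rested 30 min, then treated. Fluorescence (493/523 nm) was read at 4, 6 and 24 h. Hydrogen peroxide (500, 100, 20 μM) served as reference. Means ± standard deviation of three independent experiments.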

The subject of data set [15] is U87MG cells. Kind of data set: MTT cell viability with or without deferoxamine. The following applies: Homo sapiens, U-87 MG, 12 h, read-out: IC50, cell viability, used alone. It is filed as cell-based.
The test system of another data set is glioblastoma cells. Description: MTT growth inhibition of 35G8 combined with Z-VAD-FMK, necrostatin-1 or NAC. The data set is classed as cell-based, human.
The test system of data set [16] is U87MG cells.
Data set [17] relates to U118MG cells.
For data set [18], the system named is NU04 cells.
Data set [19] has as its system A172 cells.

This is an account of results in publication PMC6242712 (ChemMedChem, 2018).

Read-outs that look alike come from different tables or passages of the source.

What is called IC50 is the concentration needed to halve the response being measured. The EC50 is the concentration that produces a half-maximal response.

T1 sequence (P07237 18-508): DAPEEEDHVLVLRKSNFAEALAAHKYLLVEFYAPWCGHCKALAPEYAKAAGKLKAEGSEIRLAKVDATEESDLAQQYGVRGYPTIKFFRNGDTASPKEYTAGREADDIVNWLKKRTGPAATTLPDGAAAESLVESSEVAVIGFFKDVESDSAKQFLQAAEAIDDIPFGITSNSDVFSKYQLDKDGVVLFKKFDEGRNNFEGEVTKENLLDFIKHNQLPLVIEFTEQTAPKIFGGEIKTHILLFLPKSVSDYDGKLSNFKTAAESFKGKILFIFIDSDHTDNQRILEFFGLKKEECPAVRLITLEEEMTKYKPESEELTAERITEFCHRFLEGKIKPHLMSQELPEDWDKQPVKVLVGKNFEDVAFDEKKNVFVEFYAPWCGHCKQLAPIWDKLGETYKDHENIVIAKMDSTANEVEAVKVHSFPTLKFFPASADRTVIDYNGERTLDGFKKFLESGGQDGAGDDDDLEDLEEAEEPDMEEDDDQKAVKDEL

On to `COc1ccc(-c2nc3c(=O)n(C)c(=O)nc-3n(C)n2)cc1` [Compound 4d, 3-(4-Methoxyphenyl)-1,6-dimethylpyrimido[5,4-e][1,2,4]triazine-5,7(1H,6H)-dione], for which the IC50 against PDI [1] is 360 ± 50 nM; in the data set with NU04 cells [2], 860 ± 40 nM; in the data set with A172 cells [3], 1500 ± 400 nM; in the data set with U87MG cells [4] (Homo sapiens, U-87 MG, 72 h) it was 1200 ± 200 nM; with U118MG cells [5], 3900 ± 600 nM.
Consider `Cn1ncnc2c(=O)n(C)c(=O)nc1-2` [NC72], for which the IC50 in the data set on U87MG cells [4] (MTT, 72 hours) stood at 500 ± 100 nM.
With `COc1cccc(-c2nc3c(=O)n(C)c(=O)nc-3n(C)n2)c1` [Compound 4e, 3-(3-Methoxyphenyl)-1,6-dimethylpyrimido[5,4-e][1,2,4]triazine-5,7(1H,6H)-dione], the IC50 against PDI [1] stood at 320 ± 10 nM; in the data set on NU04 cells [2], 760 ± 220 nM; with A172 cells [3], 1500 ± 100 nM; with U87MG cells [4] (Homo sapiens, U-87 MG, 72 h) it was 1100 ± 200 nM; in the data set with U118MG cells [5], 2400 ± 600 nM.
For `COc1ccc(-c2nn(C)c3nc(=O)n(C)c(=O)c-3[n+]2[O-])cc1` [Compound 5d, 3-(4-Methoxyphenyl)-1,6-dimethyl-5,7-dioxo-1,5,6,7-tetrahydropyrimido[5,4-e][1,2,4]triazine 4-oxide], in that order: 420 ± 70 nM, 1500 ± 700 nM, 1700 ± 100 nM, 1900 ± 700 nM and 4300 ± 100 nM.
The matching figures for `Cn1nc(-c2ccc([N+](=O)[O-])cc2)nc2c(=O)n(C)c(=O)nc1-2` [Compound 4f, 1,6-Dimethyl-3-(4-nitrophenyl)pyrimido[5,4-e][1,2,4]triazine-5,7(1H,6H)-dione]: 240 ± 40 nM, 4900 ± 1200 nM, 1100 ± 200 nM, 1800 ± 700 nM and 6200 ± 1600 nM.
Regarding `Cn1c(=O)[nH]c2nncnc2c1=O` [NC75], the “Effect on cell growth” value in the data set with U87MG cells [4] (MTT) is on record as “little effect on cell growth”. Further, the half-inhibitory concentration (IC50) in the data set on U87MG cells [4] (MTT, 72 hours) is > 100000 nM.
With `O=C(C1CC1)N1CCN(Cn2sc3ccccc3c2=O)CC1` [LOC14], in the data set with PDI [6], the EC50 was 500 nM.
With `Cc1nn(C)c2nc(=O)n(C)c(=O)c-2[n+]1[O-]` [NC79], the “Effect on cell growth” value with U87MG cells [4] (MTT) was “little effect on cell growth”. Besides, the IC50 in the data set with U87MG cells [4] (MTT, 72 hours) is > 100000 nM.
Consider `Cn1nc(Cc2ccccc2)nc2c(=O)n(C)c(=O)nc1-2` [Compound 4c, 3-Benzyl-1,6-dimethylpyrimido[5,4-e][1,2,4]triazine-5,7(1H,6H)-dione], for which the IC50 against PDI [1] is 330 ± 40 nM; with NU04 cells [2], > 30000 nM; with A172 cells [3] it was 8200 ± 2500 nM; in the data set with U87MG cells [4] (Homo sapiens, U-87 MG, 72 h) it was 12700 ± 3700 nM; in the data set on U118MG cells [5], 24000 ± 7400 nM.
Turning to `Cc1nc2c(=O)n(C)c(=O)nc-2n(C)n1` [Compound 35G8, 1,3,6-Trimethylpyrimido[5,4-e][1,2,4]triazine-5,7(1H,6H)-dione], on PDI [1], the IC50 was found to be 170 ± 10 nM. On PDI [7], the “Effect on thermal stability of PDI (CETSA)” value is on record as “destabilized”. For the same compound, the “Effect on thermal stability of GRP78 (CETSA)” value on GRP78 [8] is on record as “little effect”. In data set [9], the “Effect on thermal stability of GSTO1 (CETSA)” value is listed as “stabilize”. Also, at PDI [10], the “Protection of PDI from pronase proteolysis (DARTS)” value was “protected”. On GRP78 [11], the “Effect on degradation of GRP78 (DARTS)” value is “no effect”. Moreover, the “Effect on degradation of GSTO1 (DARTS)” value on GSTO1 is listed as “no effect”. For the same compound, in the data set on U87MG cells [12], the CHAC1 transcription was found to be 46 fold increase, the DDIT3 transcription is on record as 4 fold increase, the EGR1 transcription is −5.65 fold change and the HSPA5 transcription is given as 8 fold increase. Besides, in the data set on U87MG cells [12], the IRS2 transcription came out at 12 fold increase, the ITGA3 transcription is recorded as −3.89 fold change, the TMEM74 transcription is 28 fold increase and the TRIB3 transcription came out at 23 fold increase. In the data set on U87MG cells [12], the TXN expression is recorded as 2 fold increase, the TXNIP expression was 7.4 fold decrease, the TXNIP transcription is −7.40 fold change and the TXNRD1 expression worked out at 9 fold increase. Moreover, in the data set on U87MG cells [13] (2 μM), the “Cleaved LC3B expression” value is recorded as “increased significantly”; the DDIT3 protein expression entry is on record as “increased”; the “Expression of ATG3, ATG5, ATG7 and beclin 1” value is given as “did not change”; the “GRP78 (HSPA5) protein expression” value is reported as “increased”. Moreover, in the data set with U87MG cells [13] (1 or 2 μM), the HMOX1 protein expression result is “parallel increases” and the SLC7A11 protein expression result is on record as “parallel increases”. Also, in the data set with U87MG cells [14], the ROS induction result was “maximal ROS induction”. In addition, the IC50 in the data set on U87MG cells [15] came to 2200 ± 700 nM. In the data set with glioblastoma cells (NAC added at the same time as 35G8), the “Effect of N-acetyl-cysteine (NAC) on cytotoxicity of 35G8” value was “did not affect”. Further, in the data set on glioblastoma cells (Necrostatin-1 added 1 hour prior to 35G8), the “Protection from 35G8-induced cell death by necrostatin-1 pretreatment” value is given as “did not protect”. For the same compound, the “Protection from 35G8-induced cell death by Z-VAD-FMK pretreatment” value with glioblastoma cells (Z-VAD-FMK added 1 hour prior to 35G8) was “did not protect”. Moreover, in the data set with NU04 cells [2], the IC50 was 800 ± 200 nM. In the data set with A172 cells [3], the IC50 came out at 2000 ± 600 nM. The IC50 in the data set with U87MG cells [4] (Homo sapiens, U-87 MG, 72 h) is 1100 ± 200 nM. The IC50 with U118MG cells [5] came to 3900 ± 100 nM.
As for `Cn1nc(-c2ccccc2)nc2c(=O)n(C)c(=O)nc1-2` [Compound 4b, 1,6-Dimethyl-3-phenylpyrimido[5,4-e][1,2,4]triazine-5,7(1H,6H)-dione], the concentration for half-maximal inhibition (IC50) against PDI [1] was determined as 390 ± 30 nM; in the data set with NU04 cells [2] it was 3700 ± 1200 nM; in the data set with A172 cells [3], 1800 ± 400 nM; in the data set on U87MG cells [4] (Homo sapiens, U-87 MG, 72 h), 3000 ± 300 nM; in the data set on U118MG cells [5], 4600 ± 500 nM.
For the compound PACMA31, the “Protection of PDI from pronase proteolysis (DARTS)” value at PDI [10] is “protected”. Moreover, the “Effect on degradation of GRP78 (DARTS)” value at GRP78 [11] was “no effect”. Further, the “Effect on degradation of GSTO1 (DARTS)” value at GSTO1 is on record as “no effect”. Further, the IC50 is 130 ± 70 nM in the data set on U87MG cells [16], 280 ± 40 nM in the data set on U118MG cells [17], 400 ± 100 nM with NU04 cells [18] and 120 ± 100 nM in the data set with A172 cells [19].
